{"source": "ChEMBL document CHEMBL4043093", "about": "“2-Oxo-3, 4-dihydropyrimido[4, 5-d]pyrimidinyl derivatives as new irreversible pan fibroblast growth factor receptor (FGFR) inhibitors” (Eur J Med Chem, 2017)", "key": {"[1]": {"biological_target": "VEGFR2 (vascular endothelial growth factor receptor 2) (Homo sapiens, UniProt P35968)", "test": "Inhibition of wild-type human partial length VEGFR2 (R787 to P1253 residues) expressed in HEK293 cells assessed as residual activity at 1000 nM after 30 mins by Kinomescan method relative to control", "type": "cell-based", "details": "read-out: Activity"}, "[2]": {"biological_target": "Serine/threonine-protein kinase TAO3 (Homo sapiens) (UniProt Q9H2K8)", "test": "Inhibition of wild-type human partial length TAOK3 (M1 to T316 residues) expressed in HEK293 cells assessed as residual activity at 1000 nM after 30 mins by Kinomescan method relative to control", "type": "cell-based"}, "[3]": {"biological_target": "Serine/threonine-protein kinase PLK4 (Homo sapiens) (UniProt O00444)", "test": "Inhibition of wild-type human partial length PLK4 (M1 to S273 residues) expressed in HEK293 cells assessed as residual activity at 1000 nM after 30 mins by Kinomescan method relative to control", "type": "cell-based"}, "[4]": {"tested_on": "Phosphatidylinositol 4,5-bisphosphate 3-kinase catalytic subunit alpha isoform (Homo sapiens), P42336 [H1047L]", "sequence (P42336 whole entry H1047L, the tested form may be a part, canonical isoform)": "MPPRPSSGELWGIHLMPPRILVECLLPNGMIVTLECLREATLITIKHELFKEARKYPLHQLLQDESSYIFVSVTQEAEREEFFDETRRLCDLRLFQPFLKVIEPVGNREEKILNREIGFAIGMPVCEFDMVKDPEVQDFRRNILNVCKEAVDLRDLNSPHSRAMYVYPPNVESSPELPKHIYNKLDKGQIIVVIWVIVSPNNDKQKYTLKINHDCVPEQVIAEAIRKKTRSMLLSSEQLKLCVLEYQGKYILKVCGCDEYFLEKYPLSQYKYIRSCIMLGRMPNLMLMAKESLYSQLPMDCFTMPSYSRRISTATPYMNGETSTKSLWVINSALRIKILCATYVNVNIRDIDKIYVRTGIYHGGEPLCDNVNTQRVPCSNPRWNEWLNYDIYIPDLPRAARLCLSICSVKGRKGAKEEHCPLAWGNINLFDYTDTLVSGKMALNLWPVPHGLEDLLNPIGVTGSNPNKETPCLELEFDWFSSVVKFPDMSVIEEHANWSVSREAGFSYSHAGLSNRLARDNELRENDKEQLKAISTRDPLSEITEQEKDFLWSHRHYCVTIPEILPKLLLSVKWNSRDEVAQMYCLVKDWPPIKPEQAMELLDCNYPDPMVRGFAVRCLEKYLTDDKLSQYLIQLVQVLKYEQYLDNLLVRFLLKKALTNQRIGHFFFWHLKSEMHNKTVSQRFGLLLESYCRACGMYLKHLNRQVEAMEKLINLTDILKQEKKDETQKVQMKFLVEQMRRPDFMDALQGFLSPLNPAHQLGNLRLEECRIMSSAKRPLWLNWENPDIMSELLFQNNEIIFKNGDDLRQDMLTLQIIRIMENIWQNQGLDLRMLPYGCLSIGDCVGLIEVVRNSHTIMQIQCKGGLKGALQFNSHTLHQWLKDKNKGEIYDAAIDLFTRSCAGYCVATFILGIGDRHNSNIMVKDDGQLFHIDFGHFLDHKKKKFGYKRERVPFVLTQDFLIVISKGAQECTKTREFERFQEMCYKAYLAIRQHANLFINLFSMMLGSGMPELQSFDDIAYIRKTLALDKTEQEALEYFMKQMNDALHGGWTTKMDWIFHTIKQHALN", "test": "Inhibition of human partial length PIK3CA H1047L mutant (R108 to N1068 residues) expressed in HEK293 cells assessed as residual activity at 1000 nM after 30 mins by Kinomescan method relative to control", "type": "cell-based", "method_in_brief": "(§1)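 KINOMEscan binding panel of 456 kinases, with the test compound at a single concentration of 1 µM. Read-out is Percent Control.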"}, "[5]": {"biological_target": "Serine/threonine-protein kinase 35 (Homo sapiens) (UniProt Q8TDR2)", "test": "Inhibition of wild-type human partial length STK35 (G182 to A534 residues) expressed in Escherichia coli BL21 assessed as residual activity at 1000 nM after 30 mins by Kinomescan method relative to control"}, "[6]": {"biological_target": "Ribosomal protein S6 kinase alpha-3 (Homo sapiens) (UniProt P51812)", "test": "Inhibition of wild-type human partial length N-terminal RSK3 kinase domain 1 (M1 to Q385 residues) expressed in Escherichia coli BL21 assessed as residual activity at 1000 nM after 30 mins by Kinomescan method relative to control"}, "[7]": {"biological_target": "Serine/threonine-protein kinase D1 (Homo sapiens) (UniProt Q15139)", "test": "Inhibition of wild-type human partial length PRKD1 (G551 to E870 residues) expressed in Escherichia coli BL21 assessed as residual activity at 1000 nM after 30 mins by Kinomescan method relative to control"}, "[8]": {"biological_target": "Serine/threonine-protein kinase MARK1 (Homo sapiens) (UniProt Q9P0L2)", "test": "Inhibition of wild-type human partial length MARK1 (Q30 to T341 residues) expressed in Escherichia coli BL21 assessed as residual activity at 1000 nM after 30 mins by Kinomescan method relative to control"}, "[9]": {"biological_target": "Mitogen-activated protein kinase 13 (Homo sapiens) (UniProt O15264)", "test": "Inhibition of wild-type human full length p38-delta (M1 to L365 residues) expressed in Escherichia coli BL21 assessed as residual activity at 1000 nM after 30 mins by Kinomescan method relative to control"}, "[10]": {"biological_target": "Ribosomal protein S6 kinase alpha-5 (Homo sapiens) (UniProt O75582)", "sequence (O75582 whole entry, looked up, the tested form may be a part)": "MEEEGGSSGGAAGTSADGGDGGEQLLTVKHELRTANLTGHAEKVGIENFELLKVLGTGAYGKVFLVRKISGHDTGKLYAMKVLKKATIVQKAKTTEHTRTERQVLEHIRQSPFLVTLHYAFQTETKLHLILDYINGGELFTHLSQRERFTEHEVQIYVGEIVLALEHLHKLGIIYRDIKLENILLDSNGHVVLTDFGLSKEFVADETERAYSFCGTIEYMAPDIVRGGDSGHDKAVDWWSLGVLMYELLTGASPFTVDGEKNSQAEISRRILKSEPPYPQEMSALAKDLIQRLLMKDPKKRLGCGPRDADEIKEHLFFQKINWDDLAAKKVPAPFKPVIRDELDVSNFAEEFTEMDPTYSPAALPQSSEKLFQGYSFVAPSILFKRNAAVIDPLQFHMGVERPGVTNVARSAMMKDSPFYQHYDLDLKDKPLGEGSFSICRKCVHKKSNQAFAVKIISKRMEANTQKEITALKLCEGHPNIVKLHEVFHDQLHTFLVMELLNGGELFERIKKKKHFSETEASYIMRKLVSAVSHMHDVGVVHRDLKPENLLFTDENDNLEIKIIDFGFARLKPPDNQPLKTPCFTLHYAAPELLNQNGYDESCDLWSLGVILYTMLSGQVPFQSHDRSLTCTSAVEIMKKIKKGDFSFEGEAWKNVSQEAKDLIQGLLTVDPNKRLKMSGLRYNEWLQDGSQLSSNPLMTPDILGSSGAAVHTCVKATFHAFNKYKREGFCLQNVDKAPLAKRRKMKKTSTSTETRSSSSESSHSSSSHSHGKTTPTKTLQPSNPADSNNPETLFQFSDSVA", "test": "Inhibition of wild-type human partial length C-terminal RPS6KA5 kinase domain 2 (V390 to T718 residues) expressed in Escherichia coli BL21 assessed as residual activity at 1000 nM after 30 mins by Kinomescan method relative to control"}, "[11]": {"tested_on": "Tyrosine-protein kinase ABL1 (Homo sapiens), P00519 [H396P]", "test": "Inhibition of human phosphorylated ABL1 H396P mutant (S229 to K512 residues) expressed in HEK293 cells assessed as residual activity at 1000 nM after 30 mins by Kinomescan method relative to control", "type": "cell-based", "method_in_brief": "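Single-point screen at a fixed 1 µM, run within a 456-kinase DiscoveRx KINOMEscan panel. Each kinase's read-out is Percent Control, i.e. signal relative to a control without compound. Hits were scored by a Percent Control < 35 cut-off, and an S(35) selectivity score was calculated across the non-mutant kinases.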"}, "[12]": {"biological_target": "Serine/threonine-protein kinase PAK 6 (Homo sapiens) (UniProt Q9NQU5)", "test": "Inhibition of wild-type human partial length PAK6 (N298 to C681 residues) expressed in Escherichia coli BL21 assessed as residual activity at 1000 nM after 30 mins by Kinomescan method relative to control"}, "[13]": {"biological_target": "Cyclin-dependent kinase-like 5 (Homo sapiens) (UniProt O76039)", "sequence (O76039 whole entry, the tested form may be a part)": "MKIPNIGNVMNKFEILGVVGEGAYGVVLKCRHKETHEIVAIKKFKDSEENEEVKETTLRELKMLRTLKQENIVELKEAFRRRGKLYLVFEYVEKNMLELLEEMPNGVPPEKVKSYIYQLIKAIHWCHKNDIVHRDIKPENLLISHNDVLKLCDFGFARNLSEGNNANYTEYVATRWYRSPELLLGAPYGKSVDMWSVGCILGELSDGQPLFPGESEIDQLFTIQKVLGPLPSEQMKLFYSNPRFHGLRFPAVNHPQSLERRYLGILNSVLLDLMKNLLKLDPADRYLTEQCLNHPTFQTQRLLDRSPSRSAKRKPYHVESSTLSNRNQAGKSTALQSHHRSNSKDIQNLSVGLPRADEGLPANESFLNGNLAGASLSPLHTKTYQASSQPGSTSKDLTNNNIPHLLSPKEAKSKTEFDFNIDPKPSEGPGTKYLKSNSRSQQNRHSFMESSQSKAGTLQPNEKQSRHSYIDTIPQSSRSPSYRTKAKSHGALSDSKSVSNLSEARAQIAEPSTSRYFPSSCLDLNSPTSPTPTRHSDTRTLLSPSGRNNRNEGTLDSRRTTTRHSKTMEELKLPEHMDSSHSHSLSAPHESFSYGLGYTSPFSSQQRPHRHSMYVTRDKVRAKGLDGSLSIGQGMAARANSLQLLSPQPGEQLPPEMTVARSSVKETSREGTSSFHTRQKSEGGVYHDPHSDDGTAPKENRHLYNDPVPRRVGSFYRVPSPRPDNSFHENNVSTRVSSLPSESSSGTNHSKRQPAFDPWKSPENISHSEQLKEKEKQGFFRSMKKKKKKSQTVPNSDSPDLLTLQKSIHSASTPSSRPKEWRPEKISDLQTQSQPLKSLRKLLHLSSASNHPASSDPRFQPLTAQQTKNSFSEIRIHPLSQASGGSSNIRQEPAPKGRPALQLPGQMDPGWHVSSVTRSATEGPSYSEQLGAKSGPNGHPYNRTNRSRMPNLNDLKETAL", "test": "Inhibition of wild-type human partial length CDKL5 (M1 to S337 residues) expressed in HEK293 cells assessed as residual activity at 1000 nM after 30 mins by Kinomescan method relative to control", "type": "cell-based"}, "[14]": {"biological_target": "Serine/threonine-protein kinase Nek10 (Homo sapiens) (UniProt Q6ZWH5)", "test": "Inhibition of wild-type human partial length NEK10 (L488 to R809 residues) expressed in HEK293 cells assessed as residual activity at 1000 nM after 30 mins by Kinomescan method relative to control", "type": "cell-based"}, "[15]": {"biological_target": "Non-receptor tyrosine-protein kinase TYK2 (Homo sapiens) (UniProt P29597)", "sequence (P29597 whole entry, the tested form may be a part)": "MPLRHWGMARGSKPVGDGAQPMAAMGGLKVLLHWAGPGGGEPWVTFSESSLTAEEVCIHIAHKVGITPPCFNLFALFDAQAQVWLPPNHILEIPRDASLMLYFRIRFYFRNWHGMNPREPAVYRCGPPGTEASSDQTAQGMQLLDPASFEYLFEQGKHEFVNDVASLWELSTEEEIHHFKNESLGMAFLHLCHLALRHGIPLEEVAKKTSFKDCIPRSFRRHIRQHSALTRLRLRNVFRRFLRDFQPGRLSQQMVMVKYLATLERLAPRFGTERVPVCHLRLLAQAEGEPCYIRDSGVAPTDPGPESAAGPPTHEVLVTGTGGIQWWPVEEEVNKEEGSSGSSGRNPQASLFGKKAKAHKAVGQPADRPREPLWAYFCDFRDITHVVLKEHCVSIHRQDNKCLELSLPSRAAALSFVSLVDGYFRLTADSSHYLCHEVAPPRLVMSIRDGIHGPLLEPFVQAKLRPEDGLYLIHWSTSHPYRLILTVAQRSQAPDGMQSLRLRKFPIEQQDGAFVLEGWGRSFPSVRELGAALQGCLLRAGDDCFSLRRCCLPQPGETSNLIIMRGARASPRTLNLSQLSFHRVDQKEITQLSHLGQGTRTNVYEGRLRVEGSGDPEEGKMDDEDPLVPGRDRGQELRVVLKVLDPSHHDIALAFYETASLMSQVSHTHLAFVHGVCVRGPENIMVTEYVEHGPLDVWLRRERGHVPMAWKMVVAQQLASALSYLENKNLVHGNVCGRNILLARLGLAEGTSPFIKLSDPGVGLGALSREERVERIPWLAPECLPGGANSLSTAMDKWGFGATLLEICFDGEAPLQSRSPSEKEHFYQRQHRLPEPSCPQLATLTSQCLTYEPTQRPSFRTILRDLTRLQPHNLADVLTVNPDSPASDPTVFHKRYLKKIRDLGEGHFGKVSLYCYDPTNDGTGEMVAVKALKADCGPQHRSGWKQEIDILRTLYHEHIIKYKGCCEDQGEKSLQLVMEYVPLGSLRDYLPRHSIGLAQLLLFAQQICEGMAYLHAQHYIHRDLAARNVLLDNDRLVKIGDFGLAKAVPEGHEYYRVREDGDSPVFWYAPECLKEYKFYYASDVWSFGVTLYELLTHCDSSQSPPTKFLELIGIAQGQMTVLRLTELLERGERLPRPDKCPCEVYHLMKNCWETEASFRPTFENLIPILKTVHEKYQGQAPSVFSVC", "test": "Inhibition of wild-type human partial length TYK2 JH1 catalytic domain (V877 to C1187 residues) expressed in HEK293 cells assessed as residual activity at 1000 nM after 30 mins by Kinomescan method relative to control", "type": "cell-based"}, "[16]": {"biological_target": "Dual specificity protein kinase TTK (Homo sapiens) (UniProt P33981)", "test": "Inhibition of wild-type human partial length TTK (N505 to V798 residues) expressed in Escherichia coli BL21 assessed as residual activity at 1000 nM after 30 mins by Kinomescan method relative to control"}, "[17]": {"biological_target": "Receptor-interacting serine/threonine-protein kinase 2 (Homo sapiens) (UniProt O43353)", "test": "Inhibition of wild-type human partial length RIPK2 (M1 to K310 residues) expressed in Escherichia coli BL21 assessed as residual activity at 1000 nM after 30 mins by Kinomescan method relative to control"}, "[18]": {"tested_on": "Receptor-type tyrosine-protein kinase FLT3 (Homo sapiens), P36888 [D835H]", "test": "Inhibition of human partial length FLT3 D835H mutant (V592 to Y969 residues) expressed in Escherichia coli BL21 assessed as residual activity at 1000 nM after 30 mins by Kinomescan method relative to control", "method_in_brief": "as §1"}, "[19]": {"biological_target": "Serine/threonine-protein kinase TBK1 (Homo sapiens) (UniProt Q9UHD2)", "sequence (Q9UHD2 whole entry, the tested form may be a part)": "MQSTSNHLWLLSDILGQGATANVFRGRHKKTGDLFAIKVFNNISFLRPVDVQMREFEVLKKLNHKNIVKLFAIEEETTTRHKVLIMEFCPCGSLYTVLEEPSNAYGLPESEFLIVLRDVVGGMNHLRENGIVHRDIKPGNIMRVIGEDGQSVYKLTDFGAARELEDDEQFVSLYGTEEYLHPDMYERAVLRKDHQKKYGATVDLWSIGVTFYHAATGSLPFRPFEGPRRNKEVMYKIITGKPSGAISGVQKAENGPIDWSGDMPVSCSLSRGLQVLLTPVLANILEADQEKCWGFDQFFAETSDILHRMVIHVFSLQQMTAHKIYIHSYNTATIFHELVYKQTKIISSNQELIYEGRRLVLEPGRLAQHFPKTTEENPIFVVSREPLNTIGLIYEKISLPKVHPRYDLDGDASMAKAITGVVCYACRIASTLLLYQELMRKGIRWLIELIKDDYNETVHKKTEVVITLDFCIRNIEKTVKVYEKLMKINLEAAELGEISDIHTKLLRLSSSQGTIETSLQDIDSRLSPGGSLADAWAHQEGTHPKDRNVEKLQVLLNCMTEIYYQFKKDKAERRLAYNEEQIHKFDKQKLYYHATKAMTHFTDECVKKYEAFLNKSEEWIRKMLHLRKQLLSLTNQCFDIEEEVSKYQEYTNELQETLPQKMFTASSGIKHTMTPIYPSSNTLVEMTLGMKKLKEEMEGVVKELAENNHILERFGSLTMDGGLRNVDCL", "test": "Inhibition of wild-type human full length TBK1 (M1 to L729 residues) expressed in HEK293 cells assessed as residual activity at 1000 nM after 30 mins by Kinomescan method relative to control", "type": "cell-based"}, "[20]": {"biological_target": "Cyclin-dependent kinase 11A (Homo sapiens) (UniProt Q9UQ88)", "test": "Inhibition of wild-type human partial length CDC2L2 (D391 to K730 residues) expressed in Escherichia coli BL21 assessed as residual activity at 1000 nM after 30 mins by Kinomescan method relative to control"}, "[21]": {"tested_on": "Tyrosine-protein kinase ABL1 (Homo sapiens), P00519 [F317I]", "test": "Inhibition of human non-phosphorylated ABL1 F317I mutant (S229 to K512 residues) expressed in HEK293 cells assessed as residual activity at 1000 nM after 30 mins by Kinomescan method relative to control", "type": "cell-based", "method_in_brief": "as §1"}}}
{"smiles": "COc1cc(OC)c(Cl)c(N2Cc3cnc(Nc4ccc(F)cc4)nc3N(C3CCN(C(=O)/C=C/CN(C)C)CC3)C2=O)c1Cl", "values": [{"measurement": "activity at 0.5 h, 1 µM", "setting": "[1]", "result": 7.3, "unit": "%"}, {"measurement": "Activity", "setting": "[2]", "result": 36, "unit": "%"}, {"measurement": "Activity", "setting": "[3]", "result": 100, "unit": "%"}, {"measurement": "Activity", "setting": "[4]", "result": 100, "unit": "%"}, {"measurement": "Activity", "setting": "[5]", "result": 100, "unit": "%"}, {"measurement": "Activity", "setting": "[6]", "result": 97, "unit": "%"}, {"measurement": "Activity", "setting": "[7]", "result": 73, "unit": "%"}, {"measurement": "Activity", "setting": "[8]", "result": 99, "unit": "%"}, {"measurement": "Activity", "setting": "[9]", "result": 90, "unit": "%"}, {"measurement": "Activity", "setting": "[10]", "result": 100, "unit": "%"}, {"measurement": "Activity", "setting": "[11]", "result": 42, "unit": "%"}, {"measurement": "Activity", "setting": "[12]", "result": 100, "unit": "%"}, {"measurement": "Activity", "setting": "[13]", "result": 100, "unit": "%"}, {"measurement": "Activity", "setting": "[14]", "result": 86, "unit": "%"}, {"measurement": "Activity", "setting": "[15]", "result": 83, "unit": "%"}, {"measurement": "Activity", "setting": "[16]", "result": 86, "unit": "%"}, {"measurement": "Activity", "setting": "[17]", "result": 100, "unit": "%"}, {"measurement": "Activity", "setting": "[18]", "result": 100, "unit": "%"}, {"measurement": "Activity", "setting": "[19]", "result": 92, "unit": "%"}, {"measurement": "Activity", "setting": "[20]", "result": 88, "unit": "%"}, {"measurement": "Activity", "setting": "[21]", "result": 100, "unit": "%"}]}
